Assay results: ChEMBL document CHEMBL2146441, “2,6-Disubstituted imidazo[2,1-b][1,3,4]thiadiazoles: search for anticancer agents” (2012)

Key:
Type in all cases: functional
SNB-75 = assay: Cytotoxicity against human SNB75 cells assessed as cell growth at 10^-4 M after 48 hrs by SRB assay; conditions: SNB-75, 48 h, read-out: Activity
MCF7 [1] = assay: Cytotoxicity against human MCF7 cells assessed as cell growth at 10^-7 M after 48 hrs by SRB assay; conditions: MCF7, 48 h, read-out: Activity
MDA-MB-435 = assay: Cytotoxicity against human MDA-MB-435 cells assessed as cell growth at 10^-4 M after 48 hrs by SRB assay; conditions: MDA-MB-435, 48 h, read-out: Activity
SK-MEL-2 = assay: Cytotoxicity against human SK-MEL-2 cells assessed as cell growth at 10^-5 M after 48 hrs by SRB assay; conditions: SK-MEL-2, 48 h, read-out: Activity
HOP-62 = assay: Cytotoxicity against human HOP62 cells assessed as cell growth at 10^-6 M after 48 hrs by SRB assay; conditions: HOP-62, 48 h, read-out: Activity
Method in brief: (§1)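 NCI-60 five-dose screen. Cells were grown in RPMI 1640 with 5% FBS and seeded at 5000–40,000 cells/well according to doubling time. They were pre-incubated 24 h at 37 °C in 5% CO₂, and time-zero (Tz) plates were TCA-fixed at drug addition. Five 10-fold dilutions of DMSO stock were applied for 48 h. Read-out was SRB staining, 515 nm absorbance, with percent growth calculated versus Tz and untreated control.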

ACHN = assay: Cytotoxicity against human ACHN cells assessed as cell growth at 10^-7 M after 48 hrs by SRB assay; conditions: read-out: Activity
Method in brief: (§2)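 NCI-60 screen: lines kept in RPMI 1640 with 5% FBS, seeded at 5000–40,000 cells/well by doubling time, preincubated 24 h at 37 °C in 5% CO2. Time-zero plates TCA-fixed at drug addition. DMSO stocks diluted in medium, 48 h exposure. Fixation in cold TCA (final 10% adherent, 16% suspension), 0.4% SRB stain, solubilised in 10 mM Tris base, A515. Percent growth computed against control and time-zero.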

Malme-3M [2] = assay: Cytotoxicity against human MALME-3M cells assessed as cell growth at 10^-8 M after 48 hrs by SRB assay; conditions: read-out: Activity
T47D = assay: Cytotoxicity against human T47D cells assessed as cell growth at 10^-4 M after 48 hrs by SRB assay; conditions: read-out: Activity
HCC 2998 = assay: Cytotoxicity against human HCC2998 cells assessed as cell growth at 10^-7 M after 48 hrs by SRB assay; conditions: HCC 2998, 48 h, read-out: Activity; method in brief: as §1
SW-620 [3] = assay: Cytotoxicity against human SW620 cells assessed as cell growth at 10^-4 M after 48 hrs by SRB assay; conditions: SW-620, 48 h, read-out: Activity
SF-539 [4] = assay: Growth inhibition of human SF539 cells after 48 hrs by SRB assay; conditions: SF-539, 48 h
Method in brief: (§3)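 Adherent NCI-60 lines grown in RPMI 1640 with 5% FBS, seeded at 5000–40,000 cells/well, and preincubated 24 h at 37 °C, 5% CO2. Compound, stocked in DMSO, given either once at 10^-5 M or at five 10-fold dilutions for 48 h. Cells fixed with cold TCA (final 10%), stained with 0.4% SRB, and read at 515 nm. GI50 taken as 50% reduction in net protein increase versus time-zero and control plates.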

[5] = Growth inhibition of human […] cells after 48 hrs by SRB assay
NCI-H522 [6] = assay: Cytotoxicity against human NCI-H522 cells assessed as cell growth at 10^-4 M after 48 hrs by SRB assay; conditions: NCI-H522, 48 h, read-out: Activity
TK-10 [7] = assay: Growth inhibition of human TK10 cells after 48 hrs by SRB assay; conditions: TK-10, 48 h; for CC50: read-out: LC50 (the source's name); method in brief: as §3
SF-295 = assay: Cytotoxicity against human SF295 cells assessed as cell growth at 10^-7 M after 48 hrs by SRB assay; conditions: SF-295, 48 h, read-out: Activity
EKVX = assay: Cytotoxicity against human EKVX cells assessed as cell growth at 10^-4 M after 48 hrs by SRB assay; conditions: read-out: Activity; method in brief: as §2
MDA-MB-468 = assay: Cytotoxicity against human MDA-MB-468 cells assessed as cell growth at 10^-6 M after 48 hrs by SRB assay; conditions: MDA-MB-468, 48 h, read-out: Activity
SF-539 [8] = assay: Cytotoxicity against human SF539 cells assessed as cell growth at 10^-5 M after 48 hrs by SRB assay; conditions: SF-539, 48 h, read-out: Activity
SF-268 = assay: Cytotoxicity against human SF268 cells assessed as cell growth at 10^-8 M after 48 hrs by SRB assay; conditions: SF-268, 48 h, read-out: Activity
OVCAR-4 = assay: Cytotoxicity against human OVCAR4 cells assessed as cell growth at 10^-7 M after 48 hrs by SRB assay; conditions: OVCAR-4, 48 h, read-out: Activity
A498 = assay: Growth inhibition of human A498 cells after 48 hrs by SRB assay; conditions: A498, 48 h
Method in brief: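 Same 48 h NCI-60 five-dose SRB protocol. Adherent lines were fixed with cold TCA at 10% final; suspension lines such as CCRF-CEM were fixed with 16% final TCA. Stain was 0.4% SRB in 1% acetic acid for 10 min, solubilized in 10 mM Tris base and read at 515 nm. GI50 came from log concentration–growth curves, solving [(Ti−Tz)/(C−Tz)]×100 = 50.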

Malme-3M [9] = assay: Cytotoxicity against human MALME-3M cells assessed as cell growth at 10^-4 M after 48 hrs by SRB assay; conditions: read-out: Activity
SW-620 [10] = assay: Cytotoxicity against human SW620 cells assessed as cell growth at 10^-6 M after 48 hrs by SRB assay; conditions: SW-620, 48 h, read-out: Activity
TK-10 [11] = assay: Cytotoxicity against human TK10 cells assessed as cell growth at 10^-8 M after 48 hrs by SRB assay; conditions: TK-10, 48 h, read-out: Activity
NCI-H522 [12] = assay: Growth inhibition of human NCI-H522 cells after 48 hrs by SRB assay; conditions: NCI-H522, 48 h; for CC50: read-out: LC50 (the source's name); method in brief: as §3
[13] = Cytotoxicity against human Hs 578T cells assessed as cell growth at 10^-4 M after 48 hrs by SRB assay; conditions: read-out: Activity; method in brief: as §1
MCF7 [14] = assay: Cytotoxicity against human MCF7 cells assessed as cell growth at 10^-4 M after 48 hrs by SRB assay; conditions: MCF7, 48 h, read-out: Activity
HCT-116 = assay: Cytotoxicity against human HCT116 cells assessed as cell growth at 10^-5 M after 48 hrs by SRB assay; conditions: HCT-116, 48 h, read-out: Activity; method in brief: as §1
MDA-MB-231 = assay: Growth inhibition of human MDA-MB-231 cells after 48 hrs by SRB assay; conditions: MDA-MB-231, 48 h; method in brief: as §3

| SMILES | growth at 100 µM (SNB-75) | growth at 0.1 µM (MCF7 [1]) | growth at 100 µM (MDA-MB-435) | growth at 10 µM (SK-MEL-2) | growth at 1 µM (HOP-62) | growth at 0.1 µM (ACHN) | growth at 0.01 µM (Malme-3M [2]) | growth at 100 µM (T47D) | growth at 0.1 µM (HCC 2998) | growth at 100 µM (SW-620 [3]) | GI50 (SF-539 [4]) | TGI (SF-539 [4]) | GI50 [5] | growth at 100 µM (NCI-H522 [6]) | GI50 (TK-10 [7]) | TGI (TK-10 [7]) | CC50 (TK-10 [7]) | growth at 0.1 µM (SF-295) | growth at 100 µM (EKVX) | growth at 1 µM (MDA-MB-468) | further results |
| --- | --- | --- | --- | --- | --- | --- | --- | --- | --- | --- | --- | --- | --- | --- | --- | --- | --- | --- | --- | --- | --- |
| COc1ccc(-c2nn3cc(-c4ccc(O)cc4O)nc3s2)cc1 | -37% | 89% | -38% | 9% | 81% | 101% | 87% | -20% | 94% | 6% | 1.83 µM | 3.47 µM | 1.92 µM | -23% | 3.46 µM | 17.4 µM | > 100 µM | 90% | -9% | 59% | growth at 10 µM (SF-539 [8]): -82%; growth at 0.01 µM (SF-268): 97%; growth at 0.1 µM (OVCAR-4): 88%; GI50 (A498): 0.365 µM; LC50 (concentration giving 50% net cell kill) (A498): > 100 µM; TGI (A498): 2.56 µM; growth at 100 µM (Malme-3M [9]): -28%; growth at 1 µM (SW-620 [10]): 86%; growth at 0.01 µM (TK-10 [11]): 92%; GI50 (NCI-H522 [12]): 1.88 µM; TGI (NCI-H522 [12]): 11.2 µM; CC50 (NCI-H522 [12]): > 100 µM; growth at 100 µM [13]: -1%; growth at 100 µM (MCF7 [14]): -7%; growth at 10 µM (HCT-116): -62%; GI50 (MDA-MB-231): 1.37 µM; TGI (MDA-MB-231): 3.57 µM |
| COc1ccc(-c2nn3cc(-c4cccc(N)c4)nc3s2)cc1 | -49% | 78% | -53% | 39% | 84% | 105% | 102% | -14% | 96% | -5% | 2.51 µM | 7.83 µM | 2.33 µM | -76% | 7.56 µM | 37.4 µM | > 100 µM | 87% | -18% | 68% | LC50 (SF-539 [4]): 48 µM; growth at 10 µM (SF-539 [8]): -11%; growth at 0.01 µM (SF-268): 100%; growth at 0.1 µM (OVCAR-4): 92%; GI50 (A498): 1.11 µM; LC50 (concentration giving 50% net cell kill) (A498): 45.2 µM; TGI (A498): 5.73 µM; growth at 100 µM (Malme-3M [9]): -66%; growth at 1 µM (SW-620 [10]): 86%; growth at 0.01 µM (TK-10 [11]): 125%; GI50 (NCI-H522 [12]): 1.63 µM; TGI (NCI-H522 [12]): 14 µM; CC50 (NCI-H522 [12]): 51.1 µM; growth at 100 µM [13]: -10%; growth at 100 µM (MCF7 [14]): -47%; growth at 10 µM (HCT-116): 16%; GI50 (MDA-MB-231): 1.58 µM; LC50 (concentration killing 50% of cells present at time zero) (MDA-MB-231): > 100 µM; TGI (MDA-MB-231): 13.2 µM |
